# MBD2 DNA inh – inhibitors of MBD2 binding to methylated DNA, primary screen, biochemical, TR-FRET, DNA-binding domain, human; MBD2 binding to methylated oligonucleotide; inhibition, % at 4.4 µM; hit rate 0.31% among 370,000; in the data active = inhibition above about 13%
# Target sequence (Q9UBB5 whole entry, looked up, the tested form may be a part): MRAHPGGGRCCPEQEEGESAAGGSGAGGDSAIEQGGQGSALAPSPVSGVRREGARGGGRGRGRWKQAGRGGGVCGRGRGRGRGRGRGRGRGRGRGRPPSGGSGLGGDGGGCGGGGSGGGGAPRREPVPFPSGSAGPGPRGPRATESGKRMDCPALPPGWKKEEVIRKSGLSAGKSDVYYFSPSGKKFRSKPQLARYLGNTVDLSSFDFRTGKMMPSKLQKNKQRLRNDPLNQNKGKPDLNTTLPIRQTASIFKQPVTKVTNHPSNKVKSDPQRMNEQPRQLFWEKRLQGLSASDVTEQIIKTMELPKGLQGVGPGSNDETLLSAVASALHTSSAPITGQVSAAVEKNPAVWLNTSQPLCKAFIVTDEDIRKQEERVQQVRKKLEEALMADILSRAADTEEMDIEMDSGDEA
# TDP2 absorb – human TDP2 enzyme inhibitors, primary screen, biochemical, epi absorbance, recombinant enzyme. Tyrosyl-DNA phosphodiesterase 2 (Homo sapiens), O95551. T5PNP hydrolysis, p-nitrophenol absorbance 415 nm. inhibition, % at 12.8 µM. hit rate 0.34% among 370,000;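 active = inhibition above the mean of all tested compounds plus 3 SD, set per campaign, cut at about 25% in these data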;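 also: 0% = DMSO with enzyme and 100% = buffer with substrate but no TDP2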
#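 Read-out basis: percent inhibition. System: recombinant human TDP2. Buffer or medium: Mg2+-containing Tris-HCl buffer, pH 7.5. Repeats: single replicate. Timing: reaction 2 h, 37 °C. Benchmarks: high control without enzyme, low control DMSO plus TDP2. Probe or stimulus: 5 mM T5PNP. Doses: 12.8 µM only. Measured by: epi absorbance of p-nitrophenol freed from T5PNP by hydrolysis.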
# UHRF1 binding – UHRF1 methylated DNA binding inhibitors, primary screen, counter-screen for MBD2 inhibitor project, biochemical, TR-FRET, human UHRF1, single concentration. E3 ubiquitin-protein ligase UHRF1 (Homo sapiens), Q96T88. UHRF1 binding to methylated oligo. inhibition, % at 4.4 µM. hit rate 0.75% among 370,000; in the data active = inhibition above about 21%;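 also: UHRF1 SRA domain binding a hemimethylated CpG hairpin DNA probe; 0% = median of test compound wells and 100% = reference inhibitor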
# LEDGF integ inh – blockers of LEDGF/p75-dependent integrase strand transfer – biochemical, TR-FRET, high throughput, primary screen | TR-FRET IN-LEDGF/p75 DNA integration, Eu/Cy5 | inhibition, % at 3.7 µM | hit rate 0.64% among 370,000;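 active = inhibition above the screen-wide mean plus 3 SD, cut at about 13% in these data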;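 also: signal is the Cy5 over europium emission ratio at 671 and 618 nm; 0% = plate median of compound wells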
# TDP2 inh conf – human TDP2 enzyme inhibitors, retest, confirmation, biochemical, epi absorbance, recombinant enzyme; inhibition, % at 12.8 µM; absorbance read-out; shares compounds with TDP2 absorb; hit rate 22% among 1,100; in the data active = inhibition above about 25%;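 also: 0% = vehicle with enzyme and 100% = no enzyme buffer only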
# * = called active by the depositor; . = no result given. Hits are enriched below; roughly 1.6% of the tested compounds scored in any of these assays.
SMILES,MBD2 DNA inh,TDP2 absorb,UHRF1 binding,LEDGF integ inh,TDP2 inh conf
Cc1ccc(S(=O)(=O)Nc2cccc(S(=O)(=O)Nc3ccccc3C(=O)O)c2)c(C)c1,6,2,0,-1,.
CN(Cc1cnccn1)C(=O)C1CCC(=O)N(CCc2ccccc2)C1 (stereo not given),-1,-13,3,1,.
COc1cc(S(=O)(=O)N(Cc2ccc(C)cc2)Cc2ccco2)ccc1-n1cnnn1,0,2,0,0,.
CC(=O)c1ccc(NC(=O)CNC2CCCCC2)cc1,8,26*,3,-4,2
COc1ccc(CCNCC(=O)Nc2ccc(C)c(S(=O)(=O)N(C)C)c2)cc1OC,5,32*,4,0,9
Cc1cccc(NC(=O)NC2CCCCCCC2)c1C,3,2,1,4,.
Cc1ccccc1N1CCN(Cc2ccc([N+](=O)[O-])o2)CC1,-2,6,-3,-1,.
CCOC(=O)c1c(C)[nH]c(C)c1S(=O)(=O)N1c2ccccc2CC1C (stereo not given),1,55*,3,0,4
CCC(Oc1ccccc1)C(=O)Nc1ccc(C)c(S(=O)(=O)N2CCOCC2)c1 (stereo not given),3,29*,-2,4,5
N/C(=N\N=Cc1ccc2c(c1)OCO2)NN=Cc1ccc2c(c1)OCO2,-5,44*,2,43*,-7
Cc1cc(NS(=O)(=O)c2ccc(NC(=O)CSc3nnc(-c4ccc(Cl)cc4)n3Cc3ccco3)cc2)nc(C)n1,-8,4,-4,5,.
Cc1ccccc1N1CC(C(=O)Nc2ccc(S(=O)(=O)N3CCCCC3)cc2)CC1=O (stereo not given),1,25*,1,4,4
O=C(CCn1c(=O)oc2ccc(Cl)cc21)N1CCN(c2ccccc2)CC1,-3,25*,-1,-1,-1
CCOc1ccc(C(=O)NC(=S)Nc2ccc(NC(=O)c3ccco3)c(C)c2)cc1[N+](=O)[O-],1,-8,2,-3,.
CCOc1cc(CNCc2ccc3c(c2)OCO3)ccc1OC,-3,1,3,-5,.
N#CCCn1cc(C(=O)N2CCOCC2)c(-c2ccc3c(c2)OCCO3)n1,2,25*,-5,2,-9
C=CCOc1ccc(C(=O)Nc2ccc(OCC)cc2)cc1,3,5,-3,5,.
CC1=NN(c2ccccc2)C(=O)C1C(=O)C(=O)Nc1ccc(F)cc1 (stereo not given),-4,32*,3,1,7
CC1CCCN(CCOCCOc2ccc(Br)cc2Cl)C1 (stereo not given),-1,18,-2,2,.
Cc1cc2oc(=O)cc(CN3CCCCC3)c2cc1C(C)C,2,-3,1,2,.
COC(=O)c1cccc(C(=O)N2CCCC(C(=O)c3cccc(OC(C)C)c3)C2)c1 (stereo not given),7,28*,20,13,7
N/C(=N\N=C\c1ccc(Br)o1)c1nonc1N,3,30*,-5,-2,-1
COc1ccccc1N1CCN(CCCCOc2c(OC)cccc2OC)CC1,-2,27*,4,-3,-5
CC1=NN(c2ccc(S(=O)(=O)O)cc2C)C(=O)C1,-6,34*,-5,1,38*
O=C1NCCCC2c3c(cc(Br)c(O)c3Br)OC12N1CCOCC1 (stereo not given),-2,0,-3,-5,.
SMILES,MBD2 DNA inh,TDP2 absorb,UHRF1 binding,LEDGF integ inh,TDP2 inh conf
O=C(NC1CCCCC1)C1CCCN1S(=O)(=O)c1ccc(Cl)cc1 (stereo not given),8,6,-1,-3,.
CC1=NN(Cc2ccccc2)C(=O)C1,-8,58*,1,7,6
COc1ccc(CC2=CC(=O)c3ccccc3C2=O)cc1,-5,53*,-5,1,17
Cc1ccc2nc(-c3ccc4c(c3)NC(=O)CO4)cn2c1,4,25*,-2,3,3
COc1cccc(-c2cc3nc(NCCCN(C)C)n(C)c(=O)c3s2)c1,-4,-17,2,6,.
CCCCCc1cccc2[nH]cc(-c3ccccc3)c12,3,-1,-1,-2,.
CCOC(=O)C1CCCN(C2=C(NS(=O)(=O)c3ccc(Br)cc3)C(=O)c3ccccc3C2=O)C1 (stereo not given),-1,43*,-2,22*,13
